Structures are written as SMILES.

In one assay the test system is Fusarium graminearum. Briefly: Antifungal activity against Gibberella zeae assessed as inhibition of mycelium growth at 100 ug/ml after 48 hrs. Type of assay: functional. The note with it: read-out: GI. The gist of the method: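 Poisoned-medium plate test: compound mixed into molten medium and poured into dishes; once set, each plate was seeded with a 5 mm mycelium disk, inverted, and held at 28 °C for 48 h. The blank control was medium without sample, and tests were run in triplicate. Mycelial diameter was measured, and inhibition was taken as I = [(C − T)/C] × 100%, with C the mean blank diameter and T the mean treated diameter.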

A short description of assay [1]: Inhibition of Escherichia coli PDHC-E1 expressed in Escherichia coli TB1 using 2,6-dichlorophenolindophenol as substrate after 3 mins. Put shortly:
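MBP-fusion enzyme was expressed in E. coli TB1 grown in LB with 2% glucose and ampicillin at 37 °C to A600 0.6–0.8, then induced with 0.5 mM IPTG for 7 h at 25 °C. Protein was purified by MBP affinity to >95% purity and quantified by Bradford. The assay buffer was 50 mM K3PO4 pH 7.2 with 2.0 mM pyruvate substrate and 0.8 mM 2,6-DCIP. Enzyme and inhibitor were preincubated 3 min at 37 °C, and then ThDP was added to start the reaction. DCIP reduction was read at 600 nm. IC50 was obtained by fitting initial rates against varied inhibitor concentration to the Hill equation.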

Another assay has as its system Alternaria alternata. Description: Antifungal activity against Alternaria alternata Keissler assessed as inhibition of mycelium growth at 100 ug/ml after 48 hrs. Type of assay: functional. The following applies: read-out: GI. Put shortly: (§1)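 Poisoned-agar mycelial growth test. Compound mixed into medium and poured into dishes. Once solidified, plates were inoculated with a 5 mm mycelium disk, inverted and incubated at 28 °C for 48 h. Medium without sample served as blank. Mycelial elongation radius was measured in triplicate. Inhibition (%) = [(C − T)/C] × 100, where C and T are the mean mycelial diameters of the blank and the treated plates.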

Assay [2] in a line: Antifungal activity against Colletotrichum orbiculare assessed as inhibition of mycelium growth at 100 ug/ml after 48 hrs. Type of assay: functional. Put shortly:
as §1

The subject of another assay is Alternaria solani. Description: Antifungal activity against Alternaria solani assessed as inhibition of mycelium growth at 100 ug/ml after 48 hrs. Type of assay: functional. The following applies: read-out: GI. The gist of the method: as §1
Another assay relates to Rhizoctonia solani. Description: Antifungal activity against Rhizoctonia solani assessed as inhibition of mycelium growth at 100 ug/ml after 48 hrs. Type of assay: functional. The note with it: read-out: GI. The gist of the method:
as §1

In the next assay the test system is Botrytis cinerea. Description: Antifungal activity against Botryotinia fuckeliana assessed as inhibition of mycelium growth at 100 ug/ml after 48 hrs. The note with it: read-out: GI. Type of assay: functional. The gist of the method:
as §1

One may read the IC50 as the point on the concentration scale where inhibition reaches its midpoint. The low end stands for greater potency, the high end for weaker potency. For `Cc1ncc(Cn2nnc(COc3ccccc3)c2I)c(N)n1`, the inhibition of growth at 100 µg/mL with Fusarium graminearum turned out to be 59%; in the assay on Alternaria alternata, 23%; in the assay on Alternaria solani it was 57%; with Rhizoctonia solani it was 96%; in the assay on Botrytis cinerea it was 88%. Further, in assay [1], the concentration for half-maximal inhibition (IC50) was 19.6 µM. Besides, the growth inhibition (GI) in assay [2] worked out at 45%.
In the case of `Cc1ncc(Cn2nnc(COc3ccc([N+](=O)[O-])cc3)c2I)c(N)n1`, the inhibition of growth at 100 µg/mL in the assay with Fusarium graminearum was 68%; in the assay on Alternaria alternata it was 59%; in the assay on Alternaria solani, 66%; with Rhizoctonia solani, 97%; in the assay with Botrytis cinerea, 84%. For the same molecule, half-maximal inhibition in assay [1] (IC50) was put at 5.33 µM. The growth inhibition (GI) in assay [2] is 35%.
In turn, `Cc1ncc(Cn2cc(COc3ccc(Cl)c(C)c3)nn2)c(N)n1` had a 50% inhibitory concentration (IC50) in assay [1] of 26.2 µM.
For the molecule `Cc1ncc(Cn2cc(COc3ccc([N+](=O)[O-])cc3)nn2)c(N)n1`, the inhibition of growth at 100 µg/mL came out at 0% with Fusarium graminearum; 33% with Alternaria alternata; 24% in the assay on Alternaria solani; 24% in the assay on Rhizoctonia solani; 37% in the assay with Botrytis cinerea. In addition, the growth inhibition (GI) in assay [2] amounted to 43%.
Regarding `CCOC(=O)c1ccc(OCc2cn(Cc3cnc(C)nc3N)nn2)cc1`, in assay [1], the IC50 was determined as 28.8 µM.
For the molecule `Cc1ncc(Cn2cc(COc3ccc([N+](=O)[O-])cc3Cl)nn2)c(N)n1`, the inhibition of growth at 100 µg/mL is 0% in the assay on Fusarium graminearum; 36% with Alternaria alternata; 20% in the assay with Alternaria solani; 31% in the assay with Rhizoctonia solani; 44% with Botrytis cinerea. In assay [2], the growth inhibition (GI) is 57%.
Molecule `Cc1ncc(Cn2cc(COc3ccc(Cl)cc3Cl)nn2)c(N)n1` registered an IC50 in assay [1] of 18.7 µM.
On the same count and under the same terms, next, `Cc1ncc(Cn2cc(COc3cccc(C(F)(F)F)c3)nn2)c(N)n1`: 32.7 µM.
Consider `Cc1ccc(Cl)c(OCc2cn(Cc3cnc(C)nc3N)nn2)c1`, for which, in assay [1], the IC50 is 29 µM.
Take `Cc1ncc(Cn2cc(COc3ccc(Cl)cc3)nn2)c(N)n1`: the inhibition of growth at 100 µg/mL in the assay with Fusarium graminearum was found to be 51%; in the assay with Alternaria alternata, 52%; in the assay on Alternaria solani, 44%; with Rhizoctonia solani it was 23%; with Botrytis cinerea it was 73%. In assay [1], this molecule registered an IC50 of 26.4 µM. Further, the growth inhibition (GI) in assay [2] came to 50%.
As for `Cc1ncc(Cn2cc(COc3ccccc3[N+](=O)[O-])nn2)c(N)n1`, in assay [1], inhibition was half-maximal at 36.3 µM (IC50).
With `Cc1ncc(Cn2cc(COc3ccccc3)nn2)c(N)n1`, the inhibition of growth at 100 µg/mL in the assay on Fusarium graminearum came out at 0%; in the assay with Alternaria alternata it was 43%; in the assay on Alternaria solani, 25%; in the assay with Rhizoctonia solani, 0%; in the assay with Botrytis cinerea, 53%. The growth inhibition (GI) in assay [2] was 40%.
Regarding `Cc1ncc(Cn2cc(COc3ccc(C(=O)O)cc3)nn2)c(N)n1`, the inhibition of growth at 100 µg/mL in the assay on Fusarium graminearum stood at 21%; with Alternaria alternata it was 57%; in the assay on Alternaria solani, 33%; in the assay on Rhizoctonia solani it was 0%; with Botrytis cinerea, 67%. For the same molecule, in assay [2], the growth inhibition (GI) came out at 42%.
Regarding `COc1ccc(OCc2cn(Cc3cnc(C)nc3N)nn2)cc1`, in assay [1], the concentration for half-maximal inhibition (IC50) was 81.6 µM.
As to `CC1COC(Cn2cncn2)(c2ccc(Oc3ccc(Cl)cc3)cc2Cl)O1` (configuration not stated) [DIFENOCONAZOLE], the inhibition of growth at 100 µg/mL in the assay on Fusarium graminearum worked out at 98%; with Alternaria alternata, 100%; with Alternaria solani it was 100%; with Rhizoctonia solani, 100%; in the assay with Botrytis cinerea, 96%. Also, the growth inhibition (GI) in assay [2] turned out to be 97%.
In assay [1], `COC(=O)Cc1ccc(OCc2cn(Cc3cnc(C)nc3N)nn2)cc1` returned an IC50 of 102 µM.
Regarding `Cc1ncc(Cn2cc(COc3ccc([N+](=O)[O-])cc3[N+](=O)[O-])nn2)c(N)n1`, the inhibition of growth at 100 µg/mL came out at 48% in the assay on Fusarium graminearum; 0% in the assay on Alternaria alternata; 0% with Alternaria solani; 0% in the assay on Rhizoctonia solani; 54% in the assay with Botrytis cinerea. Further, the IC50 in assay [1] was found to be 11.3 µM. In addition, the growth inhibition (GI) in assay [2] was 42%.
In assay [1], `Cc1ncc(Cn2cc(COc3ccc(F)cc3Cl)nn2)c(N)n1` had an IC50 of 43.3 µM.
